# The list is not random: actives were taken first. Their share in the collection is about 2.2%.
# FXN GAA850 act – FXN promoter activators, primary screen, cell-based, luciferase luminescence, HEK293 lucGAA850 | HEK293 lucGAA850 FXN promoter luciferase reporter, 24 h; percent of 10 µM SAHA response | activation, % at 6 µM | 360,000 compounds, 0.56% hits | AID 540364, 2011;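 active means activation above the average of all compounds screened plus 3 SD, cutoff fixed separately per campaign, cut at about 7.5% in these data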;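 further: 0% = DMSO wells and 100% = 10 µM SAHA wells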
# NR2E3 ag-1 – NR2E3 agonists in two-hybrid cells, primary screen, cell-based, luminescence, CHO-S, Gal4-NCOR/VP16-NR2E3; inhibition of corepressor binding, % at 3.98 µM; luciferase; 360,000 compounds, 0.35% hits; Photoreceptor-specific nuclear receptor (Homo sapiens), Q9Y5X4; AID 602229, 2012;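 active means inhibition above the mean of all tested compounds plus 3 SD, cut at about 70% in these data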;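 further: 0% = DMSO with NR2E3 transfected cells and 100% = cells lacking NR2E3 construct; higher means lower luciferase signal from less NR2E3 corepressor binding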
# Target sequence (Q9Y5X4 whole entry, looked up, the tested form may be a part): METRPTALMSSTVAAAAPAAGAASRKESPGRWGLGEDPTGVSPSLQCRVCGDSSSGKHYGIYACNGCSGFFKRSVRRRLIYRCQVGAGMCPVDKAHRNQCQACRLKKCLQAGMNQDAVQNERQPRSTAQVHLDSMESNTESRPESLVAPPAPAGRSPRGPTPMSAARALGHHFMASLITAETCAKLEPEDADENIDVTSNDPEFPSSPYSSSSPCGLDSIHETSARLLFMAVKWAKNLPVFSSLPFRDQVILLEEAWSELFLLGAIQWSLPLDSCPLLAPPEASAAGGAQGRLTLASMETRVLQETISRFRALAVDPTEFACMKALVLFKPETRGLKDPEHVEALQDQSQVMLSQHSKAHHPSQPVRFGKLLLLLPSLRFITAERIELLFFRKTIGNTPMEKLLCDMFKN
# GalR3 antag – GalR3 antagonists in HEK293 cells, primary screen, cell-based, fluorescence readout; Galanin receptor type 3 (Homo sapiens), O60755; HEK293 GalR3-CNG cAMP membrane potential fluorescence; galR3 body fused to GalR1 C-terminus; 360,000 compounds, 0.44% hits; inhibition, % at 3 µM; AID 651719, 2012;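 active means inhibition above the screen-wide average plus 3 SD, cut at about 13% in these data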;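 further: forskolin and galanin both at EC90 stimulate the cells; cAMP rise reported by CNG channel membrane potential dye signal; 0% = forskolin plus galanin with DMSO and 100% = forskolin alone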
# Target sequence (O60755 1-299 limits assumed): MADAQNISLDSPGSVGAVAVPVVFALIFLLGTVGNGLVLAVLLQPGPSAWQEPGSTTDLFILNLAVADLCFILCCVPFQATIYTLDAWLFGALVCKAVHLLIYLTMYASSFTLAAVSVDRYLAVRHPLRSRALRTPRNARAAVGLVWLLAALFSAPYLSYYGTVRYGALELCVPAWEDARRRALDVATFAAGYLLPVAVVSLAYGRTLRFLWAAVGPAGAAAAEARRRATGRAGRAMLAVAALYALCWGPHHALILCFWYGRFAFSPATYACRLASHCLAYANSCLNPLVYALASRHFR
# HIV Env fusion – inhibitors of HIV-1 Env-driven cell-cell fusion, primary screen, HeLa-JRFL effector, CEM21 target cells, luciferase; inhibition, % at 12.3 µM; 360,000 compounds, 1.1% hits; AID 651610, 2012;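 active means mean replicate inhibition score of at least 50 and every replicate individually at or above 50; inconclusive means only one of the two criteria met; inactive means mean below 50 and not all replicates reaching 50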;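 further: 0% = plate neutral controls and 100% = maraviroc near 300 nM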
# V-ATPase pHluor – regulators of yeast V-ATPase proton pumping, primary screen, pHLuorin cytosolic pH fluorescence; AID 504577, 2011; 350,000 compounds, 0.37% hits; S. cerevisiae; response, % at 10 µM; in the data active means response mostly above about 7.3%, no sharp cut-off; inactive means mostly below about 5.4%; further: actives read high
# NR2E3 ag-2 – inhibitors of NR2E3-RetCOR corepressor binding, primary screen, NR2E3 agonist project, biochemical, TR-FRET, GST-NR2E3, biotin-RetCOR | Photoreceptor-specific nuclear receptor (Homo sapiens), Q9Y5X4 | 1536-well | inhibition of corepressor binding, % at 4.78 µM | 320,000 compounds, 0.12% hits | AID 2300, 2010;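 active means percent inhibition above the cutoff of mean plus 3 SD of all tested compounds, set per screening campaign, cut at about 20% in these data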;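 further: 0% = DMSO wells and 100% = biotin wells as full block of FRET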
#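 Material: NR2E3–RetCOR corepressor complex / Incubation: Compound–protein incubation for 5 h at 4 °C / Dosing: compound at 4.8 µM, single dose / Detection: time-resolved FRET / Benchmarks: high control biotin, low control 0.6% DMSO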
# NR2E3 ag confirm – NR2E3 agonist confirmation in cells, cell-based, luminescence, CHO-S two-hybrid; shares compounds with NR2E3 ag-1; CHO-S mammalian two-hybrid NR2E3-NCOR, luciferase luminescence; inhibition, % at 3.98 µM; 2,300 compounds, 51% hits; AID 624378, 2012;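 active means average inhibition above a cutoff equal to the mean inhibition of all tested compounds plus one SD, cut at about 70% in these data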;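 further: 0% = DMSO in NR2E3 cells and 100% = DMSO in cells lacking NR2E3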
# GAL4-VP16 luc – GAL4-VP16 reporter modulators, confirmation, counter-screen for NR2E3 agonist project, cell-based, luminescence, CHO-S, high throughput | shares compounds with NR2E3 ag-1 | CHO-S GAL4-VP16 luciferase reporter | inhibition, % at 3.98 µM | 2,300 compounds, 29% hits | AID 624379, 2012;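 active means mean inhibition above a cutoff equal to the average over all tested compounds plus one standard deviation, cut at about 70% in these data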;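 further: luciferase from a UAS reporter driven by GAL4-VP16 transactivation; 0% = DMSO with VP16-transfected cells and 100% = DMSO with cells lacking VP16; higher means less reporter light so more repression of VP16 activity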
# GalR3 antag conf – GalR3 antagonist hit confirmation, cell-based, fluorescence, triplicate; shares compounds with GalR3 antag; inhibition, % at 3 µM; 1,600 compounds, 59% hits; HEK293 GalR3 CNG cAMP biosensor, membrane potential fluorescence; galR3 fused to GalR1 carboxy tail; challenged with forskolin and galanin at EC90; AID 652245, 2013;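 active means inhibition above the primary screen's cutoff, the mean inhibition of all screened compounds plus 3 SD, cut at about 13% in these data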;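 further: 0% = forskolin plus galanin and 100% = forskolin alone with DMSO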
# CNG parental – nonspecific cAMP agonists in parental HEK-CNG cells, counter-screen for GalR3 antagonist project, cell-based, fluorescence, high throughput | HEK293-CNG parental cells, cAMP membrane potential fluorescence; normalised: DMSO wells 0%, forskolin wells 100% | 1,600 compounds, 10% hits | activation, % at 3 µM | shares compounds with GalR3 antag; in the data active means activation above about 1.3%
# The depositor's hits bear a star; u = inconclusive; x = not tested or not shown; [ ] = another dose, or the depositor's remark.
SMILES,FXN GAA850 act,NR2E3 ag-1,GalR3 antag,HIV Env fusion,V-ATPase pHluor,NR2E3 ag-2,NR2E3 ag confirm,GAL4-VP16 luc,others
CSc1ccccc1NP1(=O)OCC(C)([N+](=O)[O-])CO1 (centres undefined),0.8,16.4,-2.7,x,-2.4,x,x,x,
C[C@]12CC[C@H](O)CC1=CCC1C2CC[C@@]2(C)C1C[C@@H]1CC(=O)O[C@@H]12 (some centres undefined),-0.7,11.8,-0.9,14.0,5.0,x,x,x,
COc1ccc(-c2nn(CCC#N)cc2C(=O)Nc2cccc([N+](=O)[O-])c2)cc1OC,3.8,4.1,-8.6,-90.8,-1.4,x,x,x,
CC(=O)OC1CC2OC3C=C(C)CCC3(C)C1(C)C21CO1 (centres undefined),-15.9,101.5*,-6.1,x,x,x,99.5*,97.8*,
Cc1c(C(c2ccc(F)cc2)c2c(O)c3ccccc3oc2=O)c(=O)n(-c2ccccc2)n1C (centres undefined),-1.5,-23.3,-2.8,18.8,-1.6,1.4,x,x,
Cc1cc(OC(=O)c2ccco2)c2c3c(c(=O)oc2c1)CCCC3,0.5,93.1*,-2.2,x,-4.2,2.6,68.6,43.4,
COC(=O)C1CN(C#N)N(c2ccc(Cl)cc2)C12c1ccccc1-c1ccccc12 (centres undefined),-15.1,80.2*,x,x,1.9,0.4,91.6*,62.9,
Oc1ccccc1-[n+]1c(-c2ccccc2)cc(-c2ccccc2)cc1-c1ccccc1,-3.1,-22.5,-6.8,-32.8,-3.7,5.3,x,x,
CC(=O)C1=C(C)OC2=C(C(=O)CCC2)[C@@]12C(=O)N(C)c1ccccc12,x,x,-4.6,3.1,x,x,x,x,
NC(=O)c1cn(C2OC(CO)C(O)C2O)c2ncnc(N)c12 (centres undefined),-11.2,101.4*,80.5*,89.5*,-2.3,-0.6,99.1*,98.6*,GalR3 antag conf=80.9*;CNG parental=0.2
COC(=O)[C@@H]1[C@@H](CO)[C@@H]2Cn3c(ccc(-c4ccccc4F)c3=O)[C@H]1N2,x,x,x,-5.6[16.7 µM],x,x,x,x,
CC(C)c1ccc(C(c2c(O)c3ccccc3oc2=O)c2c(O)c3ccccc3oc2=O)cc1,-1.0,75.2*,0.8,8.2,-1.5,x,91.1*,52.6,
COc1ccc(-c2ccc3c(c2)CN(C(=O)C(C)(C)C)Cc2cnnn2-3)cc1,x,4.5,-6.3,3.7,x,x,x,x,
Cc1cc(N2CCNC[C@H]2C)ccc1N1CC[C@H](O)C1,x,x,-6.9,-14.2,x,x,x,x,
C[C@@H]1CN([C@H](C)CO)C(=O)c2c(c3ccccc3n2C)-c2ccccc2CO[C@H]1CN(C)Cc1ccc2c(c1)OCCN2C,0.6,-7.0,-3.4,x,0.0,x,x,x,
CC1=C2C[C@H]3[C@@H](CC=C4C[C@@H](O)CC[C@@]43C)[C@@H]2CC[C@]12O[C@@H]1C[C@H](C)CN[C@@H]1C2C (some centres undefined),x,x,x,-7.6[16.7 µM],x,x,x,x,
O=C1c2cccc3cccc(c23)C(=O)N1/N=C/c1c(O)n(-c2ccccc2)c(=O)[nH]c1=O,2.8,-28.2,-4.2,-8.0,5.5,-2.0,x,x,
CCOC(=O)[C@]12Cc3cc(Cl)ccc3[C@H]1N(C1CCCCC1)C(=O)c1cc(OC)ccc12,x,99.5*,19.7*,u,x,x,99.0*,78.2*,GalR3 antag conf=46.3*;CNG parental=4.3*
Nc1nonc1OCCCCOc1nonc1N,1.2,-1.3,5.7,-1.8,-0.5,0.3,x,x,
O=C1C(=O)c2cccc3cccc1c23,1.1,2.4,3.7,-25.1,0.4,0.1,x,x,
Cc1ccc(Cn2nc(C(=O)Nc3ccc(Br)cc3)cc2C)cc1,2.1,17.0,92.5*,47.4,-3.3,-0.8,x,x,GalR3 antag conf=104.0*;CNG parental=0.8
Cc1cc(OC(=O)c2cccs2)c2c3c(c(=O)oc2c1)CCCC3,1.6,27.8,-1.8,-3.7,0.8,3.9,x,x,
O=P1(Oc2ccccc2)OCCCS1 (centres undefined),-0.9,6.4,-4.3,0.4,0.2,-1.2,x,x,
CC(C)(C)c1ccc(CSc2cnn(C(C)(C)C)c(=O)c2Cl)cc1,-3.3,107.3*,94.7*,13.4,-1.3,-1.9,99.6*,93.3*,GalR3 antag conf=103.6*;CNG parental=1.0
CN1CCC(O)(c2cccs2)C(C(=O)c2cccs2)C1 (centres undefined),1.3,-2.6,-0.5,4.8,1.4,4.1,x,x,
SMILES,FXN GAA850 act,NR2E3 ag-1,GalR3 antag,HIV Env fusion,V-ATPase pHluor,NR2E3 ag-2,NR2E3 ag confirm,GAL4-VP16 luc,others
CC1=CC(C)CC(C)OC(=O)CC(c2ccc(O)cc2)NC(=O)C(Cc2c(Br)[nH]c3ccccc23)N(C)C(=O)C(C)NC(=O)C(C)C1 (centres undefined),-8.2,64.2,-2.4,81.3*,-1.4,x,58.0,62.8,
NC(Cc1ccc(F)cc1)c1csc(Nc2ncccn2)n1 (centres undefined),-6.7,50.5,-6.5,-2.9,x,x,21.8,-6.6,
C[C@H]1CC[C@@H]2[C@@H](C)[C@H]3[C@H](C[C@H]4[C@@H]5CC=C6C[C@@H](O[C@@H]7O[C@H](CO)[C@H](O)[C@H](O[C@@H]8O[C@H](CO)[C@@H](O)[C@H](O)[C@H]8O)[C@H]7O[C@@H]7O[C@@H](C)[C@H](O)[C@@H](O)[C@H]7O)CC[C@]6(C)[C@H]5CC[C@]34C)N2C1,-2.7,8.7,-6.2,x,-3.6,1.0,x,x,
CC(C)(O)/C=C/C(=O)C(C)(O)C1C(O)CC2(C)C3CC=C4C(C=C(O)C(=O)C4(C)C)C3(C)C(=O)CC12C (centres undefined),-14.3,78.5*,-1.4,80.9*,-3.2,x,46.8,57.2,
c1ccc(-c2ccc(CN3Cc4ccccc4-n4nncc4C3)cc2)cc1,-1.4,59.5,-2.4,51.1,-2.7,x,83.1*,59.9,
NC(Cc1ccc(Cl)cc1)c1csc(Nc2ncccn2)n1 (centres undefined),-6.3,58.1,-7.0,-2.9,x,x,51.4,27.7,
CC(=O)O[C@H]1C[C@@H]2OC3C=C(C)CCC3(C)[C@@]1(C)[C@@]21CO1 (some centres undefined),-14.6,101.2*,-7.7,71.6*,-12.2,x,98.4*,97.3*,

# From PubChem BioAssay
